Data set [1] has as its system Mus musculus. Nature of the data set: Antiinflammatory activity in Swiss albino mouse assessed as inhibition of carrageenan-induced paw edema at 100 mg/kg, po administered 60 mins before carrageenan challenge measured after 180 mins. Type of data set: functional. An outline of the steps:
(§1)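 Mice fasted overnight, gavaged with suspension in 0.5% carboxymethyl cellulose or vehicle. 60 min later, 0.5 mg/25 µL carrageenan in 154 mM saline injected subplantar into right hind paw, saline into left. Right-minus-left footpad thickness by dial gauge every 90 min over 6 h; % inhibition versus control, mean ± SEM, two-tailed t-test. Indometacin reference.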
Background: Carrageenan injected into the paw causes an acute inflammation.

The test system of data set [2] is Mus musculus. Nature of the data set: Antiinflammatory activity in Swiss albino mouse assessed as inhibition of carrageenan-induced paw edema at 100 mg/kg, po administered 60 mins before carrageenan challenge measured after 270 mins. Type of data set: functional. The procedure, abridged: as §1
For data set [3], the system named is Mus musculus. Description: Antiinflammatory activity in Swiss albino mouse assessed as inhibition of carrageenan-induced paw edema at 100 mg/kg, po administered 60 mins before carrageenan challenge measured after 360 mins. Type of data set: functional. An outline of the steps:
as §1

Data set [4] has as its system Mus musculus. Nature of the data set: Antiinflammatory activity in Swiss albino mouse assessed as inhibition of carrageenan-induced paw edema at 100 mg/kg, po administered 60 mins before carrageenan challenge measured after 90 mins. It counts as functional. An outline of the steps:
as §1

Data set [5] relates to Mus musculus. Nature of the data set: Toxicity in Swiss albino mouse assessed as gastric ulceration at 100 mg/kg, po. Type of data set: organism-based, Stomach. Further details: dose 100 mg/kg, route oral. The settings on record: in vivo. An outline of the steps:
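Mice fasted the day before (water allowed), given 100 mg/kg orally by gavage as suspension in 0.5% carboxymethyl cellulose; vehicle controls. Carrageenan paw oedema followed over 6 h. Immediately after last paw measurement, animals sacrificed under ether anaesthesia, stomachs removed and examined under dissecting microscope; stomach with one or more ulcers scored positive; expressed as ulcerated/total (n=6 per group).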

Data set [6] relates to Mus musculus. Description: Analgesic activity in Swiss albino mouse assessed as p-benzoquinone-induced writhing at 100 mg/kg, po administered 60 mins before benzoquinone challenge. Type of data set: functional. An outline of the steps: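 Mice fasted overnight with water allowed, dosed by gavage with suspension in 0.5% carboxymethyl cellulose; vehicle controls. 60 min later, i.p. 0.1 mL/10 g of 2.5% (v/v) p-benzoquinone in distilled water. Writhes counted individually for 15 min starting 5 min post-injection; % change from vehicle writhing controls, mean ± SEM, two-tailed t-test. Aspirin reference.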
(In general: Writhing tests count abdominal constrictions after an irritant is injected.)

Drawing on ChEMBL document CHEMBL1157044, “Synthesis, biological and medicinal significance of S-glycosido-thieno[2,3-d]-pyrimidines as new anti-inflammatory and analgesic agents” (Eur J Med Chem, 2010), this text covers inhibition in vivo and Activity for 14 compounds.

Molecules are shown by their SMILES.

As to `COc1ccc2c(c1)c(CC(=O)O)c(C)n2C(=O)c1ccc(Cl)cc1` [INDOMETHACIN], the inhibition in vivo at 100 mg/kg in the data set on Mus musculus [1] was 30.6%; in the data set with Mus musculus [2] it was 41.9%; with Mus musculus [3] it was 42.7%; in the data set with Mus musculus [4], 29.5%.
For the compound `CCOC(=O)c1sc2nc(S[C@@H]3O[C@H](CO)[C@H](O)[C@H](O)[C@H]3O)n(N)c(=O)c2c1C`, the Activity result in the data set with Mus musculus [5] is “Non-toxic”.
For the compound `CC(=O)c1sc2nc(S[C@@H]3O[C@H](CO)[C@@H](O)[C@@H]3O)n(N)c(=O)c2c1C`, the inhibition in vivo at 100 mg/kg with Mus musculus [1] is 29.8%; with Mus musculus [2] it was 28.6%; with Mus musculus [6], 48.8%; in the data set on Mus musculus [3], 35.6%; in the data set on Mus musculus [4], 28.5%. Also, in the data set with Mus musculus [5], the Activity result is listed as “Non-toxic”.
For `CCOC(=O)c1sc2nc(S[C@@H]3O[C@H](COC(C)=O)[C@@H](OC(C)=O)[C@@H]3OC(C)=O)n(N)c(=O)c2c1C`, the inhibition in vivo at 100 mg/kg in the data set on Mus musculus [1] stood at 35.6%; in the data set on Mus musculus [2], 35.9%; with Mus musculus [6] it was 53.3%; with Mus musculus [3] it was 38.9%; with Mus musculus [4], 32.1%. Further, the Activity result in the data set with Mus musculus [5] is “Non-toxic”.
As for `CCOC(=O)c1sc2nc(S[C@@H]3O[C@H](CO)[C@@H](O)[C@@H]3O)n(N)c(=O)c2c1C`, the inhibition in vivo at 100 mg/kg in the data set on Mus musculus [1] came to 35.6%; in the data set on Mus musculus [2], 35.9%; with Mus musculus [6], 53.3%; with Mus musculus [3], 38.9%; with Mus musculus [4] it was 32.1%. Besides, in the data set with Mus musculus [5], the Activity entry was “Non-toxic”.
For the compound `CCOC(=O)c1sc2nc(S[C@@H]3O[C@H](COC(C)=O)[C@@H](OC(C)=O)[C@H](OC(C)=O)[C@H]3OC(C)=O)n(N)c(=O)c2c1C`, the inhibition in vivo at 100 mg/kg with Mus musculus [1] is 14.7%; in the data set on Mus musculus [2], 20.3%; with Mus musculus [6] it was 37.9%; with Mus musculus [3] it was 22.3%; in the data set on Mus musculus [4] it was 13.2%.
On to `CC(=O)Oc1ccccc1C(=O)O` [ASPIRIN], for which the inhibition in vivo at 100 mg/kg in the data set with Mus musculus [6] amounted to 51.9%.
As to `CC(=O)OC[C@H]1O[C@@H](Sc2nc3sc(C(C)=O)c(C)c3c(=O)n2N)[C@@H](OC(C)=O)[C@@H]1OC(C)=O`, the inhibition in vivo at 100 mg/kg with Mus musculus [1] came to 29.8%; with Mus musculus [2], 28.6%; with Mus musculus [6], 48.8%; in the data set on Mus musculus [3] it was 35.6%; in the data set on Mus musculus [4], 28.5%. In addition, in the data set with Mus musculus [5], the Activity entry was “Non-toxic”.
Take `CC(=O)OC[C@H]1O[C@@H](Sc2nc3sc(C(C)=O)c(C)c3c(=O)n2N)[C@H](OC(C)=O)[C@@H](OC(C)=O)[C@H]1OC(C)=O`: the inhibition in vivo at 100 mg/kg was determined as 7.8% in the data set with Mus musculus [1]; 10.5% with Mus musculus [2]; 13.8% in the data set with Mus musculus [6]; 13.1% with Mus musculus [3]; 14.9% with Mus musculus [4].
For `CCOC(=O)c1sc2c(c1C)C(=O)N(N)C(S[C@@H]1O[C@H](CO)[C@@H](O)[C@H](O)[C@H]1O)N2` (stereo partly drawn), in that order: 31.2%, 33.9%, 51%, 34.4% and 29.7%.
For `CC(=O)OC[C@H]1O[C@@H](Sc2nc3sc(C(C)=O)c(C)c3c(=O)n2N)[C@H](OC(C)=O)[C@@H](OC(C)=O)[C@@H]1OC(C)=O`, the inhibition in vivo at 100 mg/kg in the data set with Mus musculus [1] worked out at 23.9%; with Mus musculus [2], 29.9%; in the data set with Mus musculus [6] it was 45.4%; with Mus musculus [3], 34.2%; with Mus musculus [4] it was 25.7%. Besides, the Activity entry in the data set on Mus musculus [5] is “Non-toxic”.
Consider `CCOC(=O)c1sc2[nH]c(=S)n(N)c(=O)c2c1C`, for which the inhibition in vivo at 100 mg/kg in the data set with Mus musculus [1] amounted to 6.1%; in the data set on Mus musculus [2], 8.3%; with Mus musculus [6], 23.9%; in the data set on Mus musculus [3], 8.5%; in the data set with Mus musculus [4] it was 1.2%. In addition, in the data set with Mus musculus [5], the Activity entry was “Non-toxic”.
As for `CC(=O)c1sc2[nH]c(=S)n(N)c(=O)c2c1C`, the inhibition in vivo at 100 mg/kg in the data set on Mus musculus [1] came to 7.8%; in the data set with Mus musculus [2], 8.3%; in the data set with Mus musculus [6], 35.7%; in the data set on Mus musculus [3] it was 8.5%; in the data set with Mus musculus [4], 6.1%. Further, in the data set with Mus musculus [5], the Activity entry is given as “Non-toxic”.
Turning to `CC(=O)c1sc2c(c1C)C(=O)N(N)C(S[C@@H]1O[C@H](CO)[C@H](O)[C@H](O)[C@H]1O)N2` (stereo partly drawn), the inhibition in vivo at 100 mg/kg in the data set on Mus musculus [1] was found to be 16.6%; in the data set on Mus musculus [2], 17.5%; in the data set on Mus musculus [6], 35.7%; in the data set with Mus musculus [3] it was 20.7%; with Mus musculus [4] it was 14.4%.

What is called inhibition in vivo is the share of the control response that was lost under treatment.
